Here are results for three compounds from ChEMBL document CHEMBL4020742, “Design and optimization of purine derivatives as in vivo active PDE10A inhibitors” (Bioorg Med Chem, 2017).

Data set [1] deals with T1, CYP3A4 (Homo sapiens, UniProt P08684). The data set can be described thus: (§1) Time-dependent inhibition of CYP3A4 in human microsomes at 10 uM using midazolam as substrate preincubated for 5 mins followed by NADPH addition measured 20 mins relative to control. As to conditions: human microsomes, probe midazolam, read-out: TDI. The data set is classed as ADME.
T1 sequence (P08684 whole entry): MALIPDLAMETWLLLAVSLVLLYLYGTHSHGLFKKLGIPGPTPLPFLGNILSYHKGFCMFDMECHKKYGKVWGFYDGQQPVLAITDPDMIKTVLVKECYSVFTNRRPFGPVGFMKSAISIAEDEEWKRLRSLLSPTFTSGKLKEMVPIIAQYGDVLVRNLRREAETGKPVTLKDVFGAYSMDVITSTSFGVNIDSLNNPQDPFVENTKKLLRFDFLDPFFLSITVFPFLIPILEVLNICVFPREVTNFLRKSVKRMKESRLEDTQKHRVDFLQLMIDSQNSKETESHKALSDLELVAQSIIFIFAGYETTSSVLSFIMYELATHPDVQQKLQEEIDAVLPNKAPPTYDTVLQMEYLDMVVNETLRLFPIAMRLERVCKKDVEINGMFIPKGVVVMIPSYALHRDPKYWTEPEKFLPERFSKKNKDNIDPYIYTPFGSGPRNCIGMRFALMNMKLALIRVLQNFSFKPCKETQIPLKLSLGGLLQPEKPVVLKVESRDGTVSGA
The target in data set [2] is T1, CYP3A4. Description: Inhibition of CYP3A4 in human microsomes at 10 uM using midazolam as substrate preincubated for 5 mins followed by NADPH addition measured 20 mins relative to control. The format is ADME. As to conditions: human microsomes, probe midazolam, read-out: TDI. Put shortly: (§2)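 Pooled human microsomes (0.2 mg/mL) in 100 mM phosphate pH 7.4 with a probe cocktail: midazolam 10 µM, dextromethorphan 10 µM, diclofenac 20 µM, phenacetin 100 µM, mephenytoin 100 µM. Test compound was 10 µM; organic solvent was under 1%. After 5 min preincubation at 37 °C, 1 mmol/L NADPH was added and the reaction ran 20 min, keeping substrate conversion below 20%. Metabolite formation was expressed relative to PBS control.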

A further data set concerns the target T2, CYP1A2 (Homo sapiens, UniProt P05177).
T2 sequence (P05177 whole entry): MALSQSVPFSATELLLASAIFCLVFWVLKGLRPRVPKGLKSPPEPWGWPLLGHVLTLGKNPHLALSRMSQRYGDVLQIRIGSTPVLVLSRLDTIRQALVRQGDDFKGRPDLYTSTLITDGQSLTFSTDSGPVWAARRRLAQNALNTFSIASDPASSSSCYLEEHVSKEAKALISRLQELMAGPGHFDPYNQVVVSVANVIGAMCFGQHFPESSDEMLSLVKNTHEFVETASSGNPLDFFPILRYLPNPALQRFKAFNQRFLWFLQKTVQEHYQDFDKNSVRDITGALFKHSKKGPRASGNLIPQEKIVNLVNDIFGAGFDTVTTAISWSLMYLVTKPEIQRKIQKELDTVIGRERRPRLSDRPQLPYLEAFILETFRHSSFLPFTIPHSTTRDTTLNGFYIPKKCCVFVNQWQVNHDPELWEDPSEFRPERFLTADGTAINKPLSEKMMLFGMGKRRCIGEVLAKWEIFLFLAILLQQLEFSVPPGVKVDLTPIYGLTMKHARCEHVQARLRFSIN
The data set can be described thus: Inhibition of CYP1A2 in human microsomes at 10 uM using phenacetin as substrate preincubated for 5 mins followed by NADPH addition measured 20 mins relative to control. The format is ADME. The conditions noted are these: probe phenacetin, read-out: TDI. Put shortly:
as §2

In data set [3] the target is T3, CYP2C9 (Homo sapiens, UniProt P11712). The data set can be described thus: (§3) […] of CYP2C9 in human microsomes at 10 uM using diclofenac as substrate preincubated for 5 mins followed by NADPH addition measured 20 mins relative to control. The conditions noted are these: human microsomes, probe diclofenac, read-out: TDI. The format is ADME.
T3 sequence (P11712 whole entry): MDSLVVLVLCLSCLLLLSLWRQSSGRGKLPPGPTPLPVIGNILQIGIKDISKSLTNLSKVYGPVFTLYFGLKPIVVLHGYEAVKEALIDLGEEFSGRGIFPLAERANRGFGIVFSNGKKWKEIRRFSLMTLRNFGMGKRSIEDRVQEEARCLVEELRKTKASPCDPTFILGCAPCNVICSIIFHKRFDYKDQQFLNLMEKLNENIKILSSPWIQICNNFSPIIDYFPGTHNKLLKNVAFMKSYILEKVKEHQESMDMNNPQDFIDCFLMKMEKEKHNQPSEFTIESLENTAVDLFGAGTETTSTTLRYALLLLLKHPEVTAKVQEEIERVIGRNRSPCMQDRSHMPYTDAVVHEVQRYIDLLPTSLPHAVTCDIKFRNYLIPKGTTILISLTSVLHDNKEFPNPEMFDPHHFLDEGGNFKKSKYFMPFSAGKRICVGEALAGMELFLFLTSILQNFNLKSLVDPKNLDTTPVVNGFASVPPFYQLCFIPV
Data set [4] relates to Rattus norvegicus. Description: Antipsychotic activity in Sprague-Dawley rat assessed as inhibition of PCP-induced prepulse inhibition deficit at 10 mg/kg, po pretreated for 30 mins followed by PCP addition measured after 5 mins to 10 mins. The format is functional, organism-based. An outline of the steps: (§4)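 Male SD rats (200-250 g) were dosed p.o. in saline with 0.5% Tween 80 and 0.2% CMC-sodium, 30 min before PCP 5 mg/kg i.p. Acoustic startle PPI was tested in startle chambers 5-10 min after PCP. Startle magnitude was the mean of pulse-alone trials. n = 11-16 per group; mean ± SEM; ANOVA with post hoc tests.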

Data set [5] concerns the target T4, CYP2D6 (Homo sapiens, UniProt P10635). Description: Inhibition of CYP2D6 in human microsomes at 10 uM using dextromethorphan as substrate preincubated for 5 mins followed by NADPH addition measured 20 mins relative to control. The format is ADME. The conditions noted are these: human microsomes, probe dextromethorphan, read-out: TDI. An outline of the steps: as §2

For data set [6], the target named is T3, CYP2C9. Description: Inhibition of CYP2C9 in human microsomes at 10 uM using diclofenac as substrate preincubated for 5 mins followed by NADPH addition measured 20 mins relative to control. The data set is classed as ADME. The conditions noted are these: human microsomes, probe diclofenac, read-out: TDI. An outline of the steps:
as §2

Data set [7] concerns Rattus norvegicus. Description: Antipsychotic activity in Sprague-Dawley rat assessed as inhibition of PCP-induced hyperlocomotion at 10 mg/kg, po pretreated for 30 mins followed by PCP addition measured after 5 mins for 1.5 hrs by open field test. The data set is classed as functional, organism-based. An outline of the steps:
(§5)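 Male SD rats (200-250 g), acclimated at least 1 week. Drug was given p.o. in sterile saline with 0.5% Tween 80 and 0.2% CMC-sodium, 30 min before PCP 5 mg/kg i.p. Rats were placed in a 40×40×45 cm open-field arena 5 min after PCP and video-tracked for 90 min. Read-out was total distance travelled, reported as mean ± SEM.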

The subject of data set [8] is Rattus norvegicus. Description: Antipsychotic activity in Sprague-Dawley rat assessed as inhibition of PCP-induced hyperlocomotion at 50 mg/kg, po pretreated for 30 mins followed by PCP addition measured after 5 mins for 1.5 hrs by open field test. The data set is classed as functional, organism-based. An outline of the steps: as §5
For a further data set, the target named is T5, Cytochrome P450 1A2 (Homo sapiens, UniProt P05177).
T5 sequence (P05177 whole entry): T2 sequence (P05177 whole entry)
Description: Time-dependent inhibition of CYP1A2 in human microsomes at 10 uM using phenacetin as substrate preincubated for 5 mins followed by NADPH addition measured 20 mins relative to control. The format is ADME. The conditions noted are these: microsomes, 20 min, 10 µM.

The test system of data set [9] is Rattus norvegicus. The data set can be described thus: Antipsychotic activity in Sprague-Dawley rat assessed as inhibition of PCP-induced prepulse inhibition deficit at 50 mg/kg, po pretreated for 30 mins followed by PCP addition measured after 5 mins to 10 mins. The data set is classed as functional, organism-based. An outline of the steps:
as §4

Data set [10] concerns the target T6, Cytochrome P450 2C19 (Homo sapiens, UniProt P33261). Description: (§6) […] of CYP2C19 in human microsomes at 10 uM using mephenytoin as substrate preincubated for 5 mins followed by NADPH addition measured 20 mins relative to control. The data set is classed as ADME. The conditions noted are these: microsomes, 20 min, 10 µM.
In data set [11] the target is T7, cAMP and cAMP-inhibited cGMP 3',5'-cyclic phosphodiesterase 10A (Homo sapiens, UniProt Q9Y233). The data set can be described thus: Inhibition of recombinant human N-terminal GST-tagged PDE10A1 (2 to 789 residues) expressed in baculovirus infected Sf9 cells at 5 uM using fluorescein-labeled cAMP as substrate preincubated for 15 mins followed by substrate addition measured after 30 mins by IMAP fluorescence polarization assay relative to control. Put shortly:
(§7)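 Recombinant PDE4A1A, PDE2A1 or PDE10A1 was incubated with compound (1% DMSO, duplicate) for 15 min at RT. Fluorescein-cAMP was then added for 30 min at RT, and the reaction was stopped with IMAP binding reagent (1 h, dark). FP was read at Ex485/Em535. Inhibition was set against no-enzyme and DMSO controls. IC50 came from a four-parameter logistic fit; values are the mean of at least two measurements.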

Data set [12] concerns the target T8, CYP2C19 (Homo sapiens, UniProt P33261). Description: (§8) Inhibition of CYP2C19 in human microsomes at 10 uM using mephenytoin as substrate preincubated for 5 mins followed by NADPH addition measured 20 mins relative to control. The conditions noted are these: human microsomes, probe mephenytoin, read-out: TDI. The data set is classed as ADME. Put shortly:
as §2

Another data set has as its target Cytochrome P450 2D6 (Homo sapiens, UniProt P10635). Description: (§9) […] of CYP2D6 in human microsomes at 10 uM using dextromethorphan as substrate preincubated for 5 mins followed by NADPH addition measured 20 mins relative to control. As to conditions: microsomes, 20 min, 10 µM. The data set is classed as ADME.
Data set [13] is described as follows: Half life in mouse liver microsomes at 1 uM preincubated for 5 mins followed by NADPH addition measured up to 30 mins by LC-MS/MS analysis. The format is ADME, microsome. An outline of the steps: (§10)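 Liver microsomes (0.5 mg/mL) plus 1 µM compound were preincubated 5 min at 37 °C in 0.1 M phosphate buffer pH 7.4 containing EDTA and MgCl₂. NADPH started the reaction. Samples at 0, 5, 10 and 30 min were quenched with cold acetonitrile containing tinidazole internal standard and centrifuged. Parent remaining was quantified by LC/MS/MS.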
(Microsomes from liver hold many membrane-bound enzymes, among them those of drug oxidation.)

Data set [14] can be described thus: Half life in human liver microsomes at 1 uM preincubated for 5 mins followed by NADPH addition measured up to 30 mins by LC-MS/MS analysis. The format is ADME, microsome. Put shortly:
as §10

A further data set addresses PDE2A1 (Homo sapiens, UniProt O00408). The data set can be described thus: Inhibition of recombinant human N-terminal FLAG-tagged PDE2A1 (2 to 941 residues) expressed in baculovirus infected Sf9 cells at 1 uM using fluorescein-labeled cAMP as substrate preincubated for 15 mins followed by substrate addition measured after 30 mins by IMAP fluorescence polarization assay relative to control. As to conditions: probe fluorescein-labeled cAMP. Put shortly: as §7
For orientation: In fluorescence polarisation assays a small probe gives low polarisation when free and higher when bound to something large.

Data set [15] concerns the target T7, cAMP and cAMP-inhibited cGMP 3',5'-cyclic phosphodiesterase 10A. Description: Inhibition of recombinant human N-terminal GST-tagged PDE10A1 (2 to 789 residues) expressed in baculovirus infected Sf9 cells using fluorescein-labeled cAMP as substrate preincubated for 15 mins followed by substrate addition measured after 30 mins by IMAP fluorescence polarization assay. Put shortly:
as §7

A further data set addresses Cytochrome P450 3A4 (Homo sapiens, UniProt P08684). The description is as §1. The format is ADME. As to conditions: microsomes, 20 min, 10 µM.
In data set [16] the target is T8, CYP2C19. The description is as §6. As to conditions: human microsomes, probe mephenytoin, read-out: TDI. The format is ADME.
In data set [17] the target is T4, CYP2D6. The description is as §9. The format is ADME. As to conditions: human microsomes, probe dextromethorphan, read-out: TDI.
The target in another data set is Cytochrome P450 2C9 (Homo sapiens, UniProt P11712). The data set is described as §3. The data set is classed as ADME. As to conditions: microsomes, 20 min, 10 µM.
Sequence of Cytochrome P450 2C9 (P11712 whole entry): as above
In data set [18] the target is T6, Cytochrome P450 2C19. The data set is described as §8. The format is ADME. The conditions noted are these: microsomes, 20 min, 10 µM. Put shortly:
as §2

Structures are written as SMILES. Calls of active or inactive are those of the source. The calls are words filed in the database; no cut-off is given here.

T6 sequence (P33261 whole entry, the tested form may be a part): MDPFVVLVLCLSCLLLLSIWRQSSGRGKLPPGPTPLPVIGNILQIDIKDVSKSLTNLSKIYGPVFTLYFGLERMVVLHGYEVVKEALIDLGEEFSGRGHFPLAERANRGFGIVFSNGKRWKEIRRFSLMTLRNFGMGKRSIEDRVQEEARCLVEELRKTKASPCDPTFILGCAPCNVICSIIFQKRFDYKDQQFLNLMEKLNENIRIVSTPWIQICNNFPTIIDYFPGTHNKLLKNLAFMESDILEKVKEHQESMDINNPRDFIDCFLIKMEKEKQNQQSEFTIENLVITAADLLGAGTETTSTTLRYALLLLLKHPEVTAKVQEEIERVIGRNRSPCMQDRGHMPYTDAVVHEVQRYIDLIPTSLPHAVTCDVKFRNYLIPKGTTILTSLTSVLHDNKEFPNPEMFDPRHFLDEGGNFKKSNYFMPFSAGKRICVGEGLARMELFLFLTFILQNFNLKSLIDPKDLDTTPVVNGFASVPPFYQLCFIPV
T8 sequence (P33261 whole entry): as the sequence (P33261 whole entry, the tested form may be a part) above
T4 sequence (P10635 whole entry): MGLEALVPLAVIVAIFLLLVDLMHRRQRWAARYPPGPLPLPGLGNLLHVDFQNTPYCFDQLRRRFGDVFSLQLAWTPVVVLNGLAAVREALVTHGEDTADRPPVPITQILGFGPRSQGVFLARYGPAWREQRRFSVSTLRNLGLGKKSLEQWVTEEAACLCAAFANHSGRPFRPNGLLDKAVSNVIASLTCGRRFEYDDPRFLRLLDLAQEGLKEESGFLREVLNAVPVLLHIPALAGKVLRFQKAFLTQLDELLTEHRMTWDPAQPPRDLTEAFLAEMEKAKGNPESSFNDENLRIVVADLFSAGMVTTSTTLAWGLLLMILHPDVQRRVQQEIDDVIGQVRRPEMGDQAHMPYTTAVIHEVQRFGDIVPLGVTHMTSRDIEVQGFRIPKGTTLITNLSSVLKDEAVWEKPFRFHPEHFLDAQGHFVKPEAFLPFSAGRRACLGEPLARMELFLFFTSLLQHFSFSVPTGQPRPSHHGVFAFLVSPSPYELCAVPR
T7 sequence (Q9Y233 whole entry, the tested form may be a part): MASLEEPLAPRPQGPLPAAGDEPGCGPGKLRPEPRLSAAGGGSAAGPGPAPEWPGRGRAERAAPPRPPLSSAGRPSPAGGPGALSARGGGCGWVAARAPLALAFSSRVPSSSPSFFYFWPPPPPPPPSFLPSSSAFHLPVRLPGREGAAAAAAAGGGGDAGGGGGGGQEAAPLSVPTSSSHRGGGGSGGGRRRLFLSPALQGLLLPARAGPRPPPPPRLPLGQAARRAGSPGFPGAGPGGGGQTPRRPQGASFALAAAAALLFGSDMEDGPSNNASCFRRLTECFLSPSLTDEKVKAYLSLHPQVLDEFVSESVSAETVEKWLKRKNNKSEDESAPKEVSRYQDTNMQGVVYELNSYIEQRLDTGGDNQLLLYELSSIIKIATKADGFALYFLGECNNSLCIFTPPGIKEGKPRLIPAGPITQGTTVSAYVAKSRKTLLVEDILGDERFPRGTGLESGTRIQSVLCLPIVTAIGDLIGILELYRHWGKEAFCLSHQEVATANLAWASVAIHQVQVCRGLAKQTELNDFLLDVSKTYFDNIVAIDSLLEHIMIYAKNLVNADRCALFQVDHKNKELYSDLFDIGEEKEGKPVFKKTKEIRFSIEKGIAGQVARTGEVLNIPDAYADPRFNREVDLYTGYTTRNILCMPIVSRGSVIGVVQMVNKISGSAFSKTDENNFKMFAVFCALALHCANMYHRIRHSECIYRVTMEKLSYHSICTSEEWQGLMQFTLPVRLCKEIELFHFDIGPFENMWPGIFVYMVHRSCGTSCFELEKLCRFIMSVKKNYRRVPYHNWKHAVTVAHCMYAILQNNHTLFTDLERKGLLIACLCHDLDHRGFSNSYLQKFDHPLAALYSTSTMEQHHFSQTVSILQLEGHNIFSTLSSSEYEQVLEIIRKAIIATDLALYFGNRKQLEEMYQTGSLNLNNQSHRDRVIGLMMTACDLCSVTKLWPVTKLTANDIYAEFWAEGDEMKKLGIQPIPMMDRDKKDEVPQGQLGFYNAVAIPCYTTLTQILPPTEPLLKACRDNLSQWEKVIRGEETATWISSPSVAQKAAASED
Sequence of Cytochrome P450 2D6 (P10635 whole entry): as the sequence (P10635 whole entry) above
Sequence of PDE2A1 (O00408 whole entry, the tested form may be a part): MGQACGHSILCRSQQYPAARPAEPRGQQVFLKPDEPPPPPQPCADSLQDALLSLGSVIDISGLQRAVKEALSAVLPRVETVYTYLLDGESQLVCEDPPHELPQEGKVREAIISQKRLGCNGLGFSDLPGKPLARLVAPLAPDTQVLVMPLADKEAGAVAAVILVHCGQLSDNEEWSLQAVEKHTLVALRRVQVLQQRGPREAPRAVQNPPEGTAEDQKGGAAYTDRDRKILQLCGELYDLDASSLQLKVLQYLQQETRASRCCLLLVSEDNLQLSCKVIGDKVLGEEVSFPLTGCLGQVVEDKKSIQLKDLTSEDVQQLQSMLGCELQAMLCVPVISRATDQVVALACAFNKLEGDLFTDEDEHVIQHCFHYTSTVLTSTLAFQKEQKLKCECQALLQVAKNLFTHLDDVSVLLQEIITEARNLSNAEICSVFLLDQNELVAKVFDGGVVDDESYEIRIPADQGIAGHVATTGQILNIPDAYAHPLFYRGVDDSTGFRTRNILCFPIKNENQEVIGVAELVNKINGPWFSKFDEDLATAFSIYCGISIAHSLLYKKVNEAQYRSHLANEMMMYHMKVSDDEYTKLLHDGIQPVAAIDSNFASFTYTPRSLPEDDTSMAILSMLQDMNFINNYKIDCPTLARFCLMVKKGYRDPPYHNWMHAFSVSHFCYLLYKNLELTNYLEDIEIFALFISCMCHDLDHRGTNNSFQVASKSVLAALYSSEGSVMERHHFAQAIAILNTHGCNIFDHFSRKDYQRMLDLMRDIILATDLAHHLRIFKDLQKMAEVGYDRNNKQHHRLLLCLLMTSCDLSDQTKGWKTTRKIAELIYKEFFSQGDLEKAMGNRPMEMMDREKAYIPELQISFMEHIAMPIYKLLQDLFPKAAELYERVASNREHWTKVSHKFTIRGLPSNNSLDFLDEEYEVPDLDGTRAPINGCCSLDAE
Sequence of Cytochrome P450 3A4 (P08684 whole entry): as the sequence (P08684 whole entry) above

The term half-life denotes how long it takes for the measured level to halve. What is called IC50 is the concentration that gives 50% inhibition. For the compound `Cc1nc2c(N3CCOCC3)ncnc2n1Cc1ccc(-c2ccccc2Cl)cc1`, the inhibition at 20 min, 10 µM was 50% on CYP3A4 [1]; 9% at CYP3A4 [2]; 15% on CYP1A2; 10% on CYP2C9 [3]; 22% on CYP2D6 [5]; 52% at CYP2C9 [6]. Besides, on CYP2C19 [12], the inhibition at 20 min, 10 µM worked out at 65%. The inhibition entry in the data set on Rattus norvegicus [4], with Rattus norvegicus [8] and with Rattus norvegicus [9] was “inactive” each time. In the data set with Rattus norvegicus [7], the inhibition entry was “Active”. Further, the TDI result at Cytochrome P450 1A2, on Cytochrome P450 2C19 [10] and at Cytochrome P450 2D6 was “Not Active” throughout. Besides, in data set [11], the inhibition was determined as 98%. The half-life at 1 µM in data set [13] was 17.8 min; in [14] it was 43.3 min. Further, the inhibition at 0.5 h, 1 µM on PDE2A1 was found to be 29%. In addition, in [15], the IC50 turned out to be 0.038 µM.
In the case of `Cc1nc2c(N3CCOCC3)ncnc2n1Cc1ccc(-c2cnn(C)c2)cc1`, the TDI result at Cytochrome P450 3A4 and at Cytochrome P450 1A2 was “Not Active” each time. The inhibition at 20 min, 10 µM at CYP3A4 [2] was 40%; on CYP1A2 it was 21%; on CYP2C9 [3] it was 40%; at CYP2D6 [5], 7%; on CYP2C9 [6], 10%; at CYP2C19 [16], 80%. In addition, the inhibition at 20 min, 10 µM on CYP2C19 [12] is 22%; on CYP2D6 [17] it was 20%. The inhibition in data set [11] was 96%. The half-life at 1 µM in data set [13] came to 99 min; in data set [14], 231 min. Also, the IC50 in [15] came to 0.068 µM.
On to `COc1ccc(-c2ccc(CNc3c(C)nc4c(N5CCOCC5)nccn34)cc2)cc1OC`, for which the TDI entry on Cytochrome P450 3A4, on Cytochrome P450 2C9, at Cytochrome P450 1A2, at Cytochrome P450 2C19 [10], at Cytochrome P450 2C19 [18] and on Cytochrome P450 2D6 was “Not Active” each time. Also, the inhibition at 20 min, 10 µM on CYP3A4 [2] worked out at 42%; at CYP1A2, 29%; on CYP2D6 [5] it was 24%; at CYP2C9 [6], 41%. Also, in [11], the inhibition came to 92%. For the same compound, the figures for the half-life at 1 µM in [13] and in data set [14] were 12.8 min and 18.2 min, respectively. For the same compound, the inhibition at 0.5 h, 1 µM at PDE2A1 is 5%. The concentration for half-maximal inhibition (IC50) in data set [15] is 0.452 µM.
